Laboratory results published in ChEMBL document CHEMBL1765030, “Discovery and preclinical evaluation of a novel class of cytotoxic propynoic acid carbamoyl methyl amides (PACMAs)” (J Med Chem, 2011).
The source made the active and inactive calls. The rule behind the calls is not given here.

Experiments:
HEY = test: Cytotoxicity against human HEY cells after 72 hrs by MTT assay; format: functional, cell-based
Summary of the method: (§1)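 Cells were attached overnight, then continuously exposed to drug for 72 h. MTT (0.5 mg/mL final) was added for 4 h at 37 °C, formazan dissolved in DMSO, and A570 read; all in triplicate. IC50 came from log(concentration) vs % cells killed. Media: RPMI-1640 for HT29, HCT116 p53+/+ and p53−/−, and HEY; DMEM for MDA-MB-435 and UMUC3; all with 10% FBS, 37 °C, 5% CO₂.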

[1] = Octanol-water distribution coefficient, log P of the compound; format: physicochemical
HT-29 = test: Cytotoxicity against human HT-29 cells after 72 hrs by MTT assay; format: functional, cell-based; conditions: HT-29, 72 h; summary of the method: as §1
HCT-116 [2] = test: Cytotoxicity against human HCT116 cells […] after 72 hrs by MTT assay; format: functional, cell-based; conditions: HCT-116, 72 h; summary of the method: as §1
HCT-116 [3] = test: Cytotoxicity against p53 deficient human HCT116 cells […] after 72 hrs by MTT assay; format: functional, cell-based; conditions: HCT-116, 72 h; summary of the method: as §1
MDA-MB-435 [4] = test: Cytotoxicity against human MDA-MB-435 cells after 72 hrs by MTT assay; format: functional, cell-based; conditions: MDA-MB-435, 72 h; summary of the method: as §1
UMUC3 = test: Cytotoxicity against human UM-UC-3 cells after 72 hrs by MTT assay; format: functional, cell-based; conditions: UMUC3, 72 h; summary of the method: as §1
5637 = test: Cytotoxicity against human 5637 cells after 72 hrs by MTT assay; format: functional, cell-based; conditions: Homo sapiens, 5637, 72 h
NCI/ADR-RES = test: Cytotoxicity against human NCI/ADR-RES cells after 72 hrs by MTT assay; format: functional, cell-based
MDA-MB-435 [5] = test: Cytotoxicity against human MDA-MB-435 cells at 1 uM after 24 hrs using crystal violet staining by colony formation assay; format: functional, cell-based
Summary of the method: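 Cells were plated at 1000 per well, attached overnight, and exposed to 1 μM for 24 h. They were then washed and grown in fresh medium for 8–10 days until colonies formed, fixed in 1% glutaraldehyde for 30 min, and stained with 2% crystal violet for 30 min. Vehicle was DMSO.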

MDA-MB-435 [6] = test: Cell cycle arrest in human MDA-MB-435 cells assessed as accumulation at G0/G1 phase at 5 uM after 6 hrs using propidium iodide staining by flow cytometry (reference value: 50%); format: functional
MDA-MB-435 [7] = test: Cell cycle arrest in human MDA-MB-435 cells assessed as accumulation at S phase at 5 uM after 6 hrs using propidium iodide staining by flow cytometry (reference value: 41%); format: functional
MDA-MB-435 [8] = test: Cell cycle arrest in human MDA-MB-435 cells assessed as accumulation at G2/M phase at 5 uM after 6 hrs using propidium iodide staining by flow cytometry (reference value: 9%); format: functional
MDA-MB-435 [9] = test: Cell cycle arrest in human MDA-MB-435 cells assessed as accumulation at G0/G1 phase at 5 uM after 12 hrs using propidium iodide staining by flow cytometry (reference value: 50%); format: functional
MDA-MB-435 [10] = test: Cell cycle arrest in human MDA-MB-435 cells assessed as accumulation at S phase at 5 uM after 12 hrs using propidium iodide staining by flow cytometry (reference value: 41%); format: functional
MDA-MB-435 [11] = test: Cell cycle arrest in human MDA-MB-435 cells assessed as accumulation at G2/M phase at 5 uM after 12 hrs using propidium iodide staining by flow cytometry (reference value: 9%); format: functional
MDA-MB-435 [12] = test: Cell cycle arrest in human MDA-MB-435 cells assessed as accumulation at G0/G1 phase at 5 uM after 24 hrs using propidium iodide staining by flow cytometry (reference value: 50%); format: functional
MDA-MB-435 [13] = test: Cell cycle arrest in human MDA-MB-435 cells assessed as accumulation at S phase at 5 uM after 24 hrs using propidium iodide staining by flow cytometry (reference value: 41%); format: functional
MDA-MB-435 [14] = test: Cell cycle arrest in human MDA-MB-435 cells assessed as accumulation at G2/M phase at 5 uM after 24 hrs using propidium iodide staining by flow cytometry (reference value: 9%); format: functional
MDA-MB-435 [15] = test: Induction of apoptosis in human MDA-MB-435 cells assessed as viable cells at 10 uM after 24 hrs using by annexin V and propidium iodide staining by flow cytometry relative to control; format: functional; conditions: MDA-MB-435, 24 h, read-out: Activity
Summary of the method: (§2)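 Treatment was 10 μM for 24 and 48 h, with an untreated 48 h control run in parallel. Floating and adherent cells were pooled and stained with annexin V-FITC/propidium iodide, then read by flow cytometry (FITC and PE channels). Quadrants: annexin−/PI− viable; annexin+/PI− early apoptotic; annexin+/PI+ late apoptotic; lower right necrotic/debris.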

MDA-MB-435 [16] = test: Induction of apoptosis in human MDA-MB-435 cells assessed as pre-necrotic cells at 10 uM after 24 hrs using by annexin V and propidium iodide staining by flow cytometry relative to control; format: functional; summary of the method: as §2
MDA-MB-435 [17] = test: Induction of apoptosis in human MDA-MB-435 cells assessed as apoptotic cells at 10 uM after 24 hrs using by annexin V and propidium iodide staining by flow cytometry relative to control; format: functional; summary of the method: as §2
MDA-MB-435 [18] = test: Induction of apoptosis in human MDA-MB-435 cells assessed as necrotic cells at 10 uM after 24 hrs using by annexin V and propidium iodide staining by flow cytometry relative to control; format: functional; summary of the method: as §2
MDA-MB-435 [19] = test: Induction of apoptosis in human MDA-MB-435 cells assessed as viable cells at 10 uM after 48 hrs using by annexin V and propidium iodide staining by flow cytometry relative to control; format: functional; conditions: MDA-MB-435, 48 h, read-out: Activity; summary of the method: as §2
MDA-MB-435 [20] = test: Induction of apoptosis in human MDA-MB-435 cells assessed as pre-necrotic cells at 10 uM after 48 hrs using by annexin V and propidium iodide staining by flow cytometry relative to control; format: functional; summary of the method: as §2
MDA-MB-435 [21] = test: Induction of apoptosis in human MDA-MB-435 cells assessed as apoptotic cells at 10 uM after 48 hrs using by annexin V and propidium iodide staining by flow cytometry relative to control; format: functional; summary of the method: as §2
MDA-MB-435 [22] = test: Induction of apoptosis in human MDA-MB-435 cells assessed as necrotic cells at 10 uM after 48 hrs using by annexin V and propidium iodide staining by flow cytometry relative to control; format: functional; summary of the method: as §2
MDA-MB-435 [23] = test: Increase of mitochondrial superoxide accumulation in human MDA-MB-435 cells at IC50 to 3 times IC50 after 24 hrs by flow cytometry; format: functional, cell-based
Summary of the method: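 Cells were drug-treated at two concentrations for 24 h, then loaded with 5 μM MitoSOX Red for 10 min at 37 °C and washed three times in HBSS. Cells were either viewed by fluorescence microscopy or trypsinized, washed twice in HBSS and read by flow cytometry; untreated cells served as control.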

[24] = Elimination rate constant in mouse at 24 mg/kg, ip; format: ADME, organism-based; parameters: dose 24 mg/kg, route intraperitoneal; conditions: in vivo
Summary of the method: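 Mice received a single 24 mg/kg i.p. injection, with two mice per time point. Blood was drawn into heparinized syringes at set times between 0.5 and 24 h, and plasma was separated by centrifugation and stored at −80 °C. Plasma drug was quantified by validated LC-MS (lowest quantification level 1 ng/mL), and parameters were derived by noncompartmental analysis.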

Mus musculus [25] = test: Toxicity in human MDA-MB-435 cells xenografted athymic nude mouse assessed as histological changes in organ at 10 mg/kg, ip for 9 days followed by 20 mg/kg, ip for 5 days followed by 40 mg/kg, ip for 12 days; format: organism-based; conditions: in vivo
Mus musculus [26] = test: Toxicity in human MDA-MB-435 cells xenografted athymic nude mouse assessed as change in doy weight at 10 mg/kg, ip for 9 days followed by 20 mg/kg, ip for 5 days followed by 40 mg/kg, ip for 12 days; format: organism-based; conditions: in vivo
Summary of the method: (§3)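 Athymic nude mice were inoculated s.c. on the rear flank with 1.5 × 10⁶ log-phase MDA-MB-435 cells. At ~100 mm³ average tumor volume, mice were randomized (n = 8) to vehicle (10% DMSO/90% sesame oil) or drug, given i.p. once daily, dosed by group mean body weight. Caliper tumor measurements were taken twice weekly, volume = d²×D/2; mice were followed 17 days after dosing ended, with body weight monitored.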

MDA-MB-435 [27] = test: Antitumor activity against human MDA-MB-435 cells xenografted in athymic nude mouse assessed as reduction of tumor burden at 10 mg/kg, ip for 9 days followed by 20 mg/kg, ip for 5 days followed by 40 mg/kg, ip for 12 days; format: functional, organism-based; summary of the method: as §3
MDA-MB-435 [28] = test: Induction of apoptosis in human MDA-MB-435 cells assessed as up-regulation of p53 protein expression at 1 uM after 24 to 72 hrs by Western blotting; format: functional, cell-based
Summary of the method: (§4)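 Cells were treated with 1 μM for 24–72 h and lysed in 50 mM Tris-HCl pH 7.5, 150 mM NaCl, 1% NP-40. Equal protein (BCA) was run on 10% tris-glycine SDS-PAGE and blotted to nitrocellulose. Membranes were blocked in 5% BSA/PBS for 1 h, probed overnight at 4 °C with anti-p53 or anti-caspase-9 (plus tubulin/GAPDH antibodies), and detected by HRP secondary with ECL imaging.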

MDA-MB-435 [29] = test: Induction of apoptosis in human MDA-MB-435 cells assessed as decrease of caspase 9 protein expression at 1 uM after 24 to 72 hrs by Western blotting relative to control; format: functional; summary of the method: as §4

Compound | IC50 (HEY) | logP [1] | IC50 (HT-29) | IC50 (HCT-116 [2]) | IC50 (HCT-116 [3]) | IC50 (MDA-MB-435 [4]) | IC50 (UMUC3) | IC50 5637 | IC50 (NCI/ADR-RES) | Activity (MDA-MB-435 [5]) | viability at 10 µM (MDA-MB-435 [15]) | Activity (MDA-MB-435 [16]) | Activity (MDA-MB-435 [17]) | Activity (MDA-MB-435 [18]) | viability at 10 µM (MDA-MB-435 [19]) | Activity (MDA-MB-435 [20]) | Activity (MDA-MB-435 [21]) | Activity (MDA-MB-435 [22]) | Activity (MDA-MB-435 [23]) | also measured
C#CC(=O)N(c1ccc(-n2cnnn2)c(C)c1)C(C(=O)NC1CCCC1)c1ccccc1F (configuration not stated) | 1.5 µM | 3.91 | 1.8 µM | 6.3 µM | 5.5 µM | 1.4 µM | 6.3 µM | 0.7 µM | 1 µM | Active | 66% | 6% | 1% | 27% | 11% | 24% | 3% | 62% | Active | Activity (MDA-MB-435 [6]): 40%; Activity (MDA-MB-435 [7]): 51%; Activity (MDA-MB-435 [8]): 9%; Activity (MDA-MB-435 [9]): 36%; Activity (MDA-MB-435 [10]): 51%; Activity (MDA-MB-435 [11]): 13%; Activity (MDA-MB-435 [12]): 33%; Activity (MDA-MB-435 [13]): 51%; Activity (MDA-MB-435 [14]): 16%; k el [24]: 5.72e-05 s⁻¹
C#CC(=O)N(c1cccc(C(F)(F)F)c1)C(C(=O)NC1CCCC1)c1cccc(OC)c1 (configuration not stated) | 5.2 µM | 3.7 | 7.2 µM | > 10 µM | 8.8 µM | 6.3 µM | > 20 µM | 0.6 µM | 0.2 µM | Active | 93% | 2% | 1% | 4% | 52% | 10% | 1% | 37% | Active | Activity (Mus musculus [25]): Non-toxic; Activity (Mus musculus [26]): 29 g; Activity (MDA-MB-435 [27]): Active
C#CC(=O)N(c1cc(OC)cc(OC)c1)C(C(=O)NC1CCCCC1)c1ccc(OC)cc1 (configuration not stated) | 4.4 µM | 2.54 | 6.3 µM | 12.5 µM | 11 µM | 5.4 µM | > 20 µM | 2.2 µM | 0.3 µM | Active | 95% | 2% | 1% | 2% | 53% | 9% | 3% | 35% | Active | Activity (MDA-MB-435 [28]): Active; fold change (FC) (MDA-MB-435 [29]): 2
